# From PubChem
# Sampled rows, rich in hits. Any-hit rate of the full collection: about 2.2%.
# eIF4E 4G PPI: blocks eIF4E binding to eIF4G; P63073+Q04637; TR-FRET eIF4E-eIF4GI(517-606) binding, 2 h; inhibition, % at 21.7 µM; 220,000 tested, 0.37% active;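 active = inhibition above about 30%, limit read from the data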;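 note: 0% = full FRET control wells and 100% = background wells lacking eIF4GI fragment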
# Target sequence (P63073 whole entry, looked up, the tested form may be a part): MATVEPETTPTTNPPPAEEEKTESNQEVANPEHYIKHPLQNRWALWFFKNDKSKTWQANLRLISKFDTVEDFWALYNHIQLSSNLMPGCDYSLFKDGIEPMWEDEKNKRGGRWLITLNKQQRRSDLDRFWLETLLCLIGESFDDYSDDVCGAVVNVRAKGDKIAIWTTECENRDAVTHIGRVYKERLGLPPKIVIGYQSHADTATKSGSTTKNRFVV
# Target sequence (Q04637 whole entry, looked up, the tested form may be a part): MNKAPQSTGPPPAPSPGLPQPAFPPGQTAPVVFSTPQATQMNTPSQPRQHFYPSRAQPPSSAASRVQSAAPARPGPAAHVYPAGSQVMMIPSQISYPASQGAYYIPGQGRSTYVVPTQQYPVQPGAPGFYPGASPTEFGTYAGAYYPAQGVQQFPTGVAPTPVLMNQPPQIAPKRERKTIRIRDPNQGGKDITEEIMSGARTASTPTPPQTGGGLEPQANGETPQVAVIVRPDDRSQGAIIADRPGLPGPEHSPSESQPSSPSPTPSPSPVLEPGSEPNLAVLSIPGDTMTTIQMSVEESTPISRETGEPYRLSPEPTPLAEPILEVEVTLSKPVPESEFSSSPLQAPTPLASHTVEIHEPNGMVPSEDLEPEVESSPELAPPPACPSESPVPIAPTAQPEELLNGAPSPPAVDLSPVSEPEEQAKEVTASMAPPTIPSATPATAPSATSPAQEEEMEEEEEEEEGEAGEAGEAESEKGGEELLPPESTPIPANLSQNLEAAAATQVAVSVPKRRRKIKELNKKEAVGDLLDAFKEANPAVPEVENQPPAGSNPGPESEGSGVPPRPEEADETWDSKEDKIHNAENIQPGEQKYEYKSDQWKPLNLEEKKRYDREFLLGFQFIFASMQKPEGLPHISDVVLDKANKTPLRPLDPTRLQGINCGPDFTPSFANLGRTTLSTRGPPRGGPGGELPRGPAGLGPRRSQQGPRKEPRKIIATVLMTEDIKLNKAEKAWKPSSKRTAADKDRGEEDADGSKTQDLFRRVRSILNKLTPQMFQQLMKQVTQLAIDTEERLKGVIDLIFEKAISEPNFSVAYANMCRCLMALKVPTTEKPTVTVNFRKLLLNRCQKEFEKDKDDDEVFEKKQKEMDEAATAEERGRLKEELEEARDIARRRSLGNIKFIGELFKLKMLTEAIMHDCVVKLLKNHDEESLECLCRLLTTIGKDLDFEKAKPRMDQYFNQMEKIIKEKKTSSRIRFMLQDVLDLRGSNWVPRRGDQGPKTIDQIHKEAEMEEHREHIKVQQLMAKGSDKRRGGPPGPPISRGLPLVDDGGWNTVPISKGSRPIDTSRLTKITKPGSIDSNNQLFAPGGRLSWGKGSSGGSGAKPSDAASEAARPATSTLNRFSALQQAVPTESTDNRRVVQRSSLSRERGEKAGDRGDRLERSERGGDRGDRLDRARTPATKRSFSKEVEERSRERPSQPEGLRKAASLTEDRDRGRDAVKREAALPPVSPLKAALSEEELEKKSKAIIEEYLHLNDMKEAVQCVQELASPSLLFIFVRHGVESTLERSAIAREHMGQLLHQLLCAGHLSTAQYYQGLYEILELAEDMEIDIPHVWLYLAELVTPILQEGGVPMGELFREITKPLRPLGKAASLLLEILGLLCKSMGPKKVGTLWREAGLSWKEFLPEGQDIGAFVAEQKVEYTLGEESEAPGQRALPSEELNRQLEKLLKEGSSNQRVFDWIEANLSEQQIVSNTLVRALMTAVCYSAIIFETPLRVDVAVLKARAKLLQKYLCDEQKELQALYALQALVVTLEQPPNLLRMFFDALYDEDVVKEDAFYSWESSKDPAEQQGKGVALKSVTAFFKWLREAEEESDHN
# PERK inh: inhibitors of human PERK kinase; Q9NZJ5; CHO PERK-DD fusion, SEAP luminescence translation reporter; inhibition, % at 5.6 µM; 220,000 tested, 0.17% active; AID 1416;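 active = inhibition above the mean inhibition of all tested compounds plus 3 SD, set separately per screening campaign, cut at about 2.9% in these data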;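 note: PERK kinase domain activated by AP20187 dimerizer at 100 nM; 0% = DMSO with dimerizer and 100% = rapamycin at 8.4 µM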
# Hck-Nef inh: inhibitors of human Hck kinase activated by Nef; P08631; 220,000 tested, 0.68% active; Recombinant Hck-YEEI plus Nef, Z-Lyte FRET kinase assay; AID 463187; inhibition, % at 20 µM;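 active = Hck-Nef kinase inhibition above about 50%, limit read from the data; inactive = inhibition below that limit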;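 note: 0% = DMSO with Hck plus Nef and 100% = Hck alone without Nef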
# Runt-CBFb FRET: inhibitors of human RUNX1 Runt domain binding to CBFb; Q01196+Q13951; Cerulean-Runt/Venus-CBFb FRET ratio 530/480, 1 h; inhibition, % at 20 µM; 220,000 tested, 0.46% active; AID 1496;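 active = inhibition over about 50% at 20 µM in the single-dose screen, limit read from the data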;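 note: 0% = DMSO wells and 100% = excess unlabeled CBFb competitor control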
#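 test system = Cerulean-tagged RUNX1 Runt domain (FRET donor) fusion protein | reagent = Venus-CBFb binding partner, 100 nM | incubation = protein complex preformed 1 h, compound exposure 1 h, room temperature, dark | detection = FRET fluorescence | read-out basis = loss of energy transfer signal | controls = 5 µM unlabeled CBFb as full-inhibition high control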
# Runt-SMMHC FRET: inhibitors of human RUNX1 Runt domain binding to CBFb-SMMHC. 220,000 tested, 0.74% active. Cerulean-Runt/Venus-CBFb-SMMHC FRET ratio 530/480, 1 h. inhibition, % at 20 µM;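 active = mean inhibition across duplicate retests at 20 µM reaching about 50%, limit read from the data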;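 note: 0% = DMSO wells and 100% = wells with excess untagged CBFb-SMMHC; inhibitors lower the FRET ratio by blocking Runt binding to CBFb-SMMHC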
# RanGTP-Impb inh: disruptors of Ran-importin-beta complex formation – biochemical, FRET, CFP-Ran, YFP-importin-beta, homogeneous, primary screen; 300,000 tested, 1.1% active; inhibition, % (no concentration beside the values); cell-free CFP-Ran/YFP-importin-beta FRET ratio;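 active = more than half of the replicate wells show a fall in the fluorescence ratio signal beyond about 16%, limit read from the data, passing the limit was not always enough; inconclusive = exactly half of the replicate wells pass the set limit; inactive = fewer than half of replicates pass the limit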;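 note: 0% = DMSO wells and 100% = Ran loaded with GDP instead of GTP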
# YIC FRET counter: counter-screen for RanGTP-importin-beta inhibitors: YIC FRET probe; IC50, µM; shares compounds with RanGTP-Impb inh; Purified YIC probe, intramolecular FRET ratio YFP/CFP; AID 435026; 1,000 tested, 40% active;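 active = fitted half-maximal inhibitory concentration no more than tenfold above the top dose tested; inconclusive = flat fit with 30 to 70% activity, or poor fit; inactive = half-maximal concentration beyond tenfold above the top dose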
# Numbers without * were called inactive; ? = inconclusive; nt = no result shown.
SMILES,eIF4E 4G PPI,PERK inh,Hck-Nef inh,Runt-CBFb FRET,Runt-SMMHC FRET,RanGTP-Impb inh,YIC FRET counter
O=C(Nc1nc2ccc(S(=O)(=O)N3CCCCC3)cc2s1)c1cccnc1,3.3,0.2,1.1,-10.7,-7.0,22.0*,>26
COc1ccc(NC(=O)NNS(=O)(=O)c2cc(C)ccc2C)cc1OC,nt,nt,nt,nt,nt,-0.4,nt
CCN1C(=O)/C(=C2\Sc3ccccc3N2CC)OC1=S,-5.1,0.2,6.7,-6.1,11.5,20.6*,36.3*
O=C(NCc1ccccc1Cl)c1ccc(S(=O)(=O)Nc2cccc(C(F)(F)F)c2)cc1,-1.2,1.4,5.6,-2.3,4.0,1.2,nt
COc1ccc(C2/C(=C(/O)c3ccc4c(c3)CC(C)O4)C(=O)C(=O)N2Cc2cccnc2)cc1 (stereo not drawn),nt,nt,nt,nt,nt,1.4,nt
Cc1nn(-c2ccccc2)c2sc(C(=O)NC3CCCCC3)cc12,2.7,-0.2,-0.8,2.0,-1.5,27.7*,>50
Cc1ccc(SCC(=O)Nc2cccc(C(=O)NC(C)(C)C)c2)cc1,-0.2,0.5,-0.3,-1.7,4.4,0.7,nt
CCN(CCCNC(=O)Cn1ncc2c([nH]c3ccccc32)c1=O)Cc1ccccc1,nt,nt,nt,nt,nt,-0.8,nt
CCOC(=O)c1sc(NC(=O)CSc2nc(C)cc(C)n2)c(C#N)c1C,-1.1,0.2,1.2,-3.8,0.8,20.6*,>50
CCN(CC)S(=O)(=O)c1ccc(NC(=O)c2cccc3c2C(=O)N(CCOC)C3)cc1,8.2,-0.1,2.3,-5.1,7.7,18.5*,>50
COc1ccc2c(c1)O/C(=C\c1ccco1)C2=O,-2.8,0.8,26.9,13.6,61.2*,20.8*,18.8*
CC1Cc2cc(/C(O)=C3/C(=O)C(=O)N(Cc4ccncc4)C3c3ccc(N(C)C)cc3)ccc2O1 (stereo not drawn),nt,nt,nt,nt,nt,22.2*,>50
COCc1cc(CNC(=O)C2CCC(=O)N(Cc3cccc(OC)c3)C2)[nH]n1 (stereo not drawn),nt,nt,nt,nt,nt,-5.6,nt
CCC(C)NC(=O)CCC(=O)Nc1ccc2nc(N3CCOCC3)cc(C)c2c1 (stereo not drawn),4.5,0.3,3.0,nt,3.2,-1.0,nt
CCOC(=O)C1CCN(C(=O)COC(=O)c2ccc3[nH]c4c(c3c2)CCCC4)CC1,nt,nt,nt,nt,nt,19.3*,>50
CCn1c(O)c(C=Nc2ccccc2)sc1=S,1.1,0.8,-11.9,34.7,68.5*,36.9*,16.8*
CC1(C)CC(=O)C(/C=N/c2ccccn2)=C(O)C1,0.0,1.5,2.4,-0.7,-0.9,5.0,nt
CC(C)N(Cc1ccccc1)C(=O)c1cnc2n(c1=O)CCS2,2.0,0.9,21.2,-1.4,-1.2,2.9,nt
CCOC(=O)c1c(C)nc2c(C)cccn12,-0.3,1.9,-1.2,1.2,-3.4,3.3,nt
COc1ccccc1/C=C/C(=O)NC(=S)NCC1CCCO1 (stereo not drawn),-2.3,-0.2,23.2,0.0,1.4,-0.2,nt
C=CCn1c(SCC(=O)N2CCCCC2)nnc1-c1ccncc1,-0.2,-0.7,10.6,0.4,-1.5,36.4*,>50
O=C(O)c1ccccc1C(=O)Nc1ccc(Br)c2cccnc12,5.3,1.1,6.4,16.0,3.6,17.1*,>50
Cc1cccn2c(=O)c3cc(C(=O)NC4CCCC4)sc3nc12,nt,nt,nt,nt,nt,-0.8,nt
Oc1c(C=Nc2ccccc2)sc(=S)n1Cc1ccccc1,1.4,0.8,15.7,11.5,45.7,39.0*,43.7*
COc1ccc(-n2cnc3ccccc3c2=O)c([N+](=O)[O-])c1,nt,nt,nt,nt,nt,3.5,nt
SMILES,eIF4E 4G PPI,PERK inh,Hck-Nef inh,Runt-CBFb FRET,Runt-SMMHC FRET,RanGTP-Impb inh,YIC FRET counter
COc1ccc(N2C(=O)N3[C@H](c4ccc(Br)cc4)[C@@H]4C(=O)N(C(C)(C)C)C(=O)[C@@H]4[C@]3(Cc3ccccc3)C2=O)cc1,nt,nt,nt,nt,nt,26.1*,>50
COc1ccc(C2NC(C(=O)O)Cc3c2[nH]c2ccccc32)cc1CN1CCN(c2ccc(F)cc2)CC1 (stereo not drawn),0.9,-0.4,14.3,7.8,38.0,23.6*,8.57*
O=C(CCCCCN1C(=O)[C@@H]2Cc3ccccc3CN2C1=O)NCCc1ccccc1,nt,nt,nt,nt,nt,0.0,nt
O=C(O)c1cc2c(ccc3ccccc32)oc1=O,11.0,0.3,-15.3,11.9,11.1,-0.2,nt
COc1cccc(NC(=O)CSc2ncc(S(=O)(=O)c3ccccc3)c(=O)[nH]2)c1,-0.8,1.6,12.5,-0.7,-0.4,30.4*,>50
COC(=O)N(C)C[C@H]1OCc2cn(nn2)CCCC(=O)N([C@@H](C)CO)C[C@H]1C,nt,nt,nt,nt,nt,nt,>50
Cc1c(O)c(CN2CCCC2)cc2c3c(c(=O)oc12)CCC3,5.9,0.2,34.1,25.5,37.1,14.2,nt
Cc1ccc(C)c(OC(=O)c2cncc(Br)c2)c1,3.0,0.4,6.7,-4.2,-35.8,8.4,nt
COC(=O)C(C)Oc1ccc2c(c1)O/C(=C\c1ccco1)C2=O (stereo not drawn),nt,nt,nt,nt,nt,20.8*,17.4*
CC(C)(C)CN1CCC(n2nccc2NC(=O)c2ccccc2Cl)CC1,nt,nt,nt,nt,nt,19.7*,>50
Cc1ccc(S(=O)(=O)N(C)Cc2ccc(C(=O)N/N=C3\CC(=O)CC(C)(C)C3)cc2)cc1,-3.4,0.6,2.0,-4.0,2.9,18.6*,>50
CN1CCc2c(sc(NC(=O)c3cc4cc([N+](=O)[O-])ccc4s3)c2C(N)=O)C1,-8.7,0.1,21.3,5.0,17.2,3.6,nt
O=C(CN1CCOCC1)NNc1c2ccccc2nc2ccccc12,4.6,-1.1,11.5,13.3,7.7,19.1*,>50
CC1(C)CC(=O)c2c(O)cc(OCc3ccc(Br)cc3)cc2O1,-10.7,-0.1,0.4,0.0,0.7,4.6,nt
CCc1ccc(CNc2ccc3c(c2)ncn3C)cc1,nt,-0.8,-0.7,0.1,4.0,?,nt
O=C(Nc1ccc(S(=O)(=O)N2CCOCC2)cc1)c1cc(S(=O)(=O)N2CCOCC2)ccc1Cl,nt,nt,nt,nt,nt,-0.9,nt
CCOC(=O)c1ccc(Nc2nc(C(=O)OCC)nc3ccccc23)cc1,2.6,-1.4,1.3,-1.4,-14.2,2.0,nt
Oc1cccc(Nc2c3ccccc3nc3ccccc23)c1,nt,nt,nt,nt,nt,50.4*,>50
CN1CCN(CCc2nc3cc(NC(=O)COc4ccccc4)ccc3n2C)CC1,-6.0,-0.4,-0.7,-1.4,-2.5,4.6,nt
CCCn1c(SCC(=O)Nc2ccc(NC(C)=O)cc2)nc2c1c(=O)n(C)c(=O)n2C,nt,nt,nt,nt,nt,17.4*,>50
COc1cc(-c2nc3cnccn3c2Nc2ccc(C(C)C)cc2)ccc1O,nt,-1.1,-2.1,1.5,11.0,31.5*,>50
C=CCN1C(=O)/C(=C2/Sc3ccccc3N2CC)SC1=S,nt,nt,nt,nt,nt,16.6*,>50
COc1ccccc1Nc1c2ccccc2nc2ccccc12,nt,nt,nt,nt,nt,27.2*,>50
